# Experimental data published in ChEMBL document CHEMBL1777808, “Preparation and pharmacological evaluation of a novel series of 2-(phenylthio)benzo[b]thiophenes as selective MT2 receptor ligands” (Eur J Med Chem, 2011).
# What was measured:
# [1] = target: T1, Melatonin receptor type 1A (Homo sapiens, UniProt P48039); assay: Displacement of 2-[125I]iodomelatonin from human MT1 receptor expressed in CHO cells; format: cell-based
# [2] = target: T2, Melatonin receptor type 1B (Homo sapiens, UniProt P49286); assay: Agonist activity at human MT2 receptor expressed in CHO cells by [35S]GTPgamma binding assay; format: functional, cell-based
# T2 sequence (P49286 whole entry): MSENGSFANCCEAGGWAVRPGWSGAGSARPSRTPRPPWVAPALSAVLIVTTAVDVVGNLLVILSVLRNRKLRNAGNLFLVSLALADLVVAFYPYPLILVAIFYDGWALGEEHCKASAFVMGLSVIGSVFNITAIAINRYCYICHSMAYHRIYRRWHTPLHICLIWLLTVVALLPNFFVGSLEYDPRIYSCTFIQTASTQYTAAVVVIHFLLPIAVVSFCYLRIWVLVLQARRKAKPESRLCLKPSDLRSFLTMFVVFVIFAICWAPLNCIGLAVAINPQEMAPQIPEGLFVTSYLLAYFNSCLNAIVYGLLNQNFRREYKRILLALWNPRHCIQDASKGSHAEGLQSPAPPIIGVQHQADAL
# [3] = target: T2, Melatonin receptor type 1B; assay: Displacement of 2-[125I]iodomelatonin from human MT2 receptor expressed in CHO cells; format: cell-based
# [4] = target: T3, Melatonin receptor type 1B (Homo sapiens) (UniProt P49286); assay: Agonist activity at human MT2 receptor expressed in CHO cells by [35S]GTPgamma binding assay relative to melatonin; format: functional, cell-based
# T3 sequence (whole entry): T2 sequence (P49286 whole entry)
# Homo sapiens = species on record: Homo sapiens; assay: Selectivity ratio of Ki for human MT1 receptor to Ki for human MT2 receptor
# How it was run: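 Ki values from competition binding on membranes of stably transfected CHO cells (human MT1 or MT2). Ratio is MT1 Ki over MT2 Ki.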
# [5] = target: T1, Melatonin receptor type 1A; assay: Agonist activity at human MT1 receptor expressed in CHO cells by [35S]GTPgamma binding assay; format: functional, cell-based
# [6] = target: T1, Melatonin receptor type 1A; assay: Agonist activity at human MT1 receptor expressed in CHO cells by [35S]GTPgamma binding assay relative to melatonin; format: functional, cell-based
# [7] = target: T1, Melatonin receptor type 1A; assay: Antagonist activity at human MT1 receptor expressed in CHO cells assessed as inhibition of melatonin-induced [35S]GTPgamma binding; format: functional, cell-based
# How it was run: (§1)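 Then 0.2 nM [35S]GTPγS added, 1 h at room temperature in HEPES pH 7.4/NaCl/MgCl2/GDP/saponin buffer. Filtration, three ice-cold washes.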
# [8] = target: T3, Melatonin receptor type 1B (Homo sapiens); assay: Antagonist activity at human MT2 receptor expressed in CHO cells assessed as inhibition of melatonin-induced [35S]GTPgamma binding; format: functional, cell-based; how it was run: as §1
# T1 sequence (P48039 whole entry): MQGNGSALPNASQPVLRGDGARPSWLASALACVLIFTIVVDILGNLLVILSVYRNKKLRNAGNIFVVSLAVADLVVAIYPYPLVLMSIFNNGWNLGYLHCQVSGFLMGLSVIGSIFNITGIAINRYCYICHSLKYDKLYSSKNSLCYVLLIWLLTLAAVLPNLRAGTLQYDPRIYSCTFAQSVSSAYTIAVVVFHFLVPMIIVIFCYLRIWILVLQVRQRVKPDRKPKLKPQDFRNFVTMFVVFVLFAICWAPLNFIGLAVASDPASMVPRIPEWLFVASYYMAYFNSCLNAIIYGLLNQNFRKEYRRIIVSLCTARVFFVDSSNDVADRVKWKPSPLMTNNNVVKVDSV
Ki [1] [nM],EC50 [2] [nM],Ki [3] [nM],Emax [4] [%],Ratio Ki (Homo sapiens),EC50 [5] [nM],Emax [6] [%],Kb [7] [nM],Kb [8] [nM],Imax [7] [%],Imax [8] [%],SMILES
22.1,7.27,5.21,47,4.2,> 10000,–,–,–,–,–,O=C(CBr)NCCc1c(Sc2ccc(F)cc2)sc2ccc(F)cc12
24.6,0.68,4.87,61,5,23.8,87,62.8,> 10000,–,–,CC(=O)NCCc1csc2ccc(F)cc12
226,> 10000,4.4,–,51.4,> 10000,–,42,0.67,115,92,CCC(=O)NCCc1c(Sc2ccc(F)cc2)sc2ccc(F)cc12
236,–,10.7,–,22,–,–,–,–,–,–,C=CC(=O)NCCc1c(Sc2ccc(F)cc2)sc2ccc(F)cc12
57,0.64,0.87,42,65.5,202,33,–,–,–,–,CC(=O)NCCc1c(Sc2ccc(F)cc2)sc2ccc(F)cc12
915,–,194,–,4.7,–,–,–,–,–,–,O=C(NCCc1c(Sc2ccc(F)cc2)sc2ccc(F)cc12)C1CCC1
2860,–,24.8,–,115,–,–,–,–,–,–,O=C(CCCCl)NCCc1c(Sc2ccc(F)cc2)sc2ccc(F)cc12
52.8,2.15,0.24,52.4,220,188,45,–,–,–,–,C=CCC(=O)NCCc1c(Sc2ccc(F)cc2)sc2ccc(F)cc12
